ChEMBL document CHEMBL1123696, “1H NMR study of degradation mechanisms of oxacephem derivatives with various 3'-substituents in alkaline solution” (J Med Chem, 1987)

What was measured:
Format in all cases: ADME
[1] = Pseudo first order rate constant of the beta-lactam ring cleavage determined from UV spectra (pH 10, 35 degree C)
In short: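 Oxacephem at about 7.5×10^-5 M initial in 0.008 M carbonate buffer, μ = 0.1, 35.0 ± 0.2 °C. Loss of UV absorbance near 260 nm recorded continuously over time. Pseudo-first-order constant for β-lactam cleavage obtained by the Guggenheim method.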

[2] = Pseudo first order rate constant of the beta-lactam ring cleavage determined from 1H NMR spectra
In short: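 Oxacephem (about 1×10^-2 M initial) in 0.2 M deuteriated carbonate buffer, pD 10.4, μ = 0.5, held at 35 ± 0.5 °C. β-Lactam loss followed by 1H NMR with 64 acquisitions per spectrum. Pseudo-first-order constant from regression of residual oxacephem fraction against time in hours.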

[3] = Pseudo first order rate constant of the beta-lactam ring cleavage determined from 1H NMR spectra; value is corrected for parallel correction.
In short: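 Degradation in 0.2 M deuteriated carbonate buffer, pD 10.4, μ = 0.5, 35 °C, oxacephem about 1×10^-2 M. Time courses of parent and products were recorded by 1H NMR. Rate constants came from kinetic analysis of a parallel-reaction scheme fitted to the experimental curves, which separates the OH− contribution to β-lactam cleavage.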

Row | k obs [1] [h⁻¹] | k obs [2] [h⁻¹] | k obs [3] [h⁻¹] | Compound
1 | 0.139 | 0.164 |  | CO[C@@]1(NC(=O)Cc2ccccc2)C(=O)N2C(C(=O)[O-])=C(CO)CO[C@@H]21.[Na+]
2 | 0.144 | 0.204 |  | COCC1=C(C(=O)[O-])N2C(=O)[C@](NC(=O)Cc3ccccc3)(OC)[C@H]2OC1.[Na+]
3 | 1.26 | 1.39 |  | CO[C@@]1([N-]C(=O)Cc2ccccc2)C(=O)N2C(C(=O)[O-])=C(C[n+]3ccccc3)CO[C@@H]21.[Na+]
4 | 0.285 | 0.255 | 0.308 | CO[C@@]1(NC(=O)Cc2ccccc2)C(=O)N2C(C(=O)[O-])=C(COC(C)=O)CO[C@@H]21.[Na+]
5 | 0.101 | 0.11 |  | CO[C@@]1(NC(=O)Cc2ccccc2)C(=O)N2C(C(=O)[O-])=C(CSC)CO[C@@H]21.[Na+]

Second part, the compound before the results:

Row | Compound | k obs [1] [h⁻¹] | k obs [2] [h⁻¹] | k obs [3] [h⁻¹]
6 | CO[C@@]1(NC(=O)Cc2ccccc2)C(=O)N2C(C(=O)[O-])=C(COC(N)=O)COC21.[Na+] (some centres undefined) | 0.23 | 0.45 | 
7 | CO[C@@]1(NC(=O)Cc2ccccc2)C(=O)N2C(C(=O)[O-])=C(CSc3nnnn3C)CO[C@@H]21.[Na+] | 0.204 | 0.192 | 
8 | CO[C@@]1(NC(=O)Cc2ccccc2)C(=O)N2C(C(=O)[O-])=C(CC#N)CO[C@@H]21.[Na+] | 0.234 | 0.289 | 
9 | CO[C@@]1(NC(=O)Cc2ccccc2)C(=O)N2C(C(=O)[O-])=C(C)CO[C@@H]21.[Na+] | 0.0346 | 0.0484 | 
